In ChEMBL document CHEMBL1143124, “Synthesis and structure-activity relationships of 16-ene-22-thia-1alpha,25-dihydroxy-26,27-dimethyl-19-norvitamin D3 analogs having side chains of different sizes” (Bioorg Med Chem, 2008):

What was measured:
[1] = biological target: Vitamin D3 receptor (Homo sapiens) (UniProt P11473); assay: Activity at human VDR assessed as transcriptional activation in COS cells after 24 hrs by luciferase reporter gene assay relative to 1-alpha,25-(OH)2D3
[2] = biological target: T1, Vitamin D3 receptor (Rattus norvegicus) (UniProt P13053); assay: Displacement of [3H]1-alpha,25-(OH)2D3 from rat recombinant VDR ligand-binding domain relative to 1-alpha,25-(OH)2D3
T1 sequence (whole entry): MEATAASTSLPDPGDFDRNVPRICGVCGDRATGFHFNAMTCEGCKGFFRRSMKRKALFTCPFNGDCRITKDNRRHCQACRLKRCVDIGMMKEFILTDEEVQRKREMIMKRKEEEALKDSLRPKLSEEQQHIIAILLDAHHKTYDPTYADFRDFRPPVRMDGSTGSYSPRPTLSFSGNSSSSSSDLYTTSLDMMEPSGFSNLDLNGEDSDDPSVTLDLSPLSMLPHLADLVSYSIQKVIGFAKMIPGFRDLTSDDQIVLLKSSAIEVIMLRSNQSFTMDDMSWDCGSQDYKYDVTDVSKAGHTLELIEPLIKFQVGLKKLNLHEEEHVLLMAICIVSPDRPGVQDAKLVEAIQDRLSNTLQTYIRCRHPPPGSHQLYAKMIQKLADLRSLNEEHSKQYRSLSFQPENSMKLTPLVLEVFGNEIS
How it was run: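 His-tagged rat VDR LBD (aa 115–423) was expressed in E. coli and the sonicated lysate diluted ~1000-fold in 50 mM Tris pH 7.5 (100 mM KCl, 5 mM DTT, 0.5% CHAPS, 100 µg/ml BSA). It was incubated with [3H]-1α,25-(OH)2D3 (~5000 dpm) at 4 °C for 18 h. Free ligand was removed with dextran-coated charcoal (30 min, 4 °C) and centrifugation, and the supernatant counted. At least two runs, in duplicate.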

Osteoclast = assay: Increase in osteoclast formation in mouse primary osteoclast cocultured cells; type: functional, cell-based
How it was run: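 Tibial marrow cells (1.5×10^5/well) from 5–8-wk male ddY mice were cocultured with primary calvarial cells (3×10^3/well) from newborn ddY mice. Culture was 7 days in α-MEM with 10% FBS and compound at 10^-8 to 10^-12 M, with medium renewed on day 3. Cells were formaldehyde-fixed and TRAP-stained, and TRAP-positive cells with ≥3 nuclei counted microscopically as osteoclasts.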

| Activity [1] | Activity [2] | SMILES | Activity (Osteoclast) |
| --- | --- | --- | --- |
| 2% |  | CCC(O)(CC)CCCCCS[C@@H](C)C1=CCC2/C(=C/C=C3C[C@@H](O)C[C@H](O)C3)CCC[C@]12C (stereo not given in full) |  |
| 9% | 6% | CCC(O)(CC)CS[C@H](C)C1=CCC2/C(=C/C=C3C[C@@H](O)C[C@H](O)C3)CCC[C@]12C (stereo not given in full) | Dose-dependent effect |
| 20% | 8% | CCC(O)(CC)CCCS[C@H](C)C1=CCC2/C(=C/C=C3C[C@@H](O)C[C@H](O)C3)CCC[C@]12C (stereo not given in full) | Dose-dependent effect |
| 1% |  | CCC(O)(CC)CCCCS[C@@H](C)C1=CCC2/C(=C/C=C3C[C@@H](O)C[C@H](O)C3)CCC[C@]12C (stereo not given in full) |  |
| 27% | 4% | CCC(O)(CC)CCS[C@H](C)C1=CCC2/C(=C/C=C3C[C@@H](O)C[C@H](O)C3)CCC[C@]12C (stereo not given in full) | Dose-dependent effect |
| 2000% | 100% | CCC(O)(CC)CCCS[C@@H](C)C1=CCC2/C(=C/C=C3C[C@@H](O)C[C@H](O)C3)CCC[C@]12C (stereo not given in full) | Dose-dependent effect |
| 104% | 60% | CCC(O)(CC)CS[C@@H](C)C1=CCC2/C(=C/C=C3C[C@@H](O)C[C@H](O)C3)CCC[C@]12C (stereo not given in full) | Dose-dependent effect |
| 2000% | 100% | CCC(O)(CC)CCS[C@@H](C)C1=CCC2/C(=C/C=C3C[C@@H](O)C[C@H](O)C3)CCC[C@]12C (stereo not given in full) | Dose-dependent effect |
